Screening data (PubChem)
OX1R antag-1 – blocks the human orexin 1 receptor; O43613; OX1R-expressing cells, FRET antagonist read-out; inhibition, % at 6.6 µM; 330,000 tested, 1.8% active; AID 485270; in the data active = inhibition mostly above about 38%, no sharp cut-off; inactive = mostly below about 40%;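 also: 0% = agonist challenge alone and 100% = reference antagonist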
TAAR1 ag – human TAAR1 agonism; Q96RJ0; CHO RD-HGA16 TAAR1, Fluo-8 calcium fluorescence; vehicle wells 0%, saturating PEA agonist 100%; activation, % at 3 µM; 360,000 tested, 0.99% active; AID 624467;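 active = activation above the mean activation of all test compounds in the run plus 3 SD, cut at about 38% in these data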
Target sequence (Q96RJ0 whole entry, looked up): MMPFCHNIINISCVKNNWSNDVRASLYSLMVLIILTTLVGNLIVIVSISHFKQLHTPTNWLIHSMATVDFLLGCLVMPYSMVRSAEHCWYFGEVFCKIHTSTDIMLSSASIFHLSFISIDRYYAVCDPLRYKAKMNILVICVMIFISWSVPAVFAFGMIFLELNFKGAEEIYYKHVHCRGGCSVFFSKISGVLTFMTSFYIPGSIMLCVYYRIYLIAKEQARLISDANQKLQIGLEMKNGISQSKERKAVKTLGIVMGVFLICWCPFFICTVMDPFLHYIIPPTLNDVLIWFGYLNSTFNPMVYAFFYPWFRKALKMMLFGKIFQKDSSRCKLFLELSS
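test system = CHO RD-HGA16 cells carrying human TAAR1 plus Gα16 | schedule = 17-24 h seeding, 75 min 37 °C dye, 30 min RT | compound dosing = 3 µM single concentration | control set = DMSO and PEA EC100 | replicates = n 1 | signal = Fluo-8 fluorescence, 5 s baseline then 140 s kinetic read | measure = percent activation vs PEA EC100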
OX1R antag-2 – antagonists of human orexin 1 receptor. O43613. CHO/OX1R cells, Fluo-8 calcium fluorescence, orexin A. inhibition, % at 5 µM. 330,000 tested, 0.43% active. AID 434989;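 active = inhibition above its plate's threshold, mean inhibition of all tested compounds on the plate plus 3 SD, cut at about 37% in these data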;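 also: 0% = orexin A challenge wells and 100% = SB-334867-A antagonist wells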
CHO parental Ca – counter-screen for OX1R antagonists: effect in parental CHO cells | inhibition, % at 5.6 µM | parental CHO-K1, ATP-induced calcium, Fluo-8 fluorescence | 330,000 tested, 0.63% active;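 active = inhibition above that plate's mean sample inhibition plus 3 SD, cut at about 26% in these data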;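 also: 0% = ATP-challenged DMSO wells and 100% = DMSO wells without ATP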
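Test system: untransfected parental CHO cell line; also added: ATP stimulus; dosing: 5.6 µM, single dose; signal: calcium-sensitive Fluo-8 fluorescence; measure: percent inhibition of ATP-evoked calcium rise, normalized to controls; benchmarks: low control ATP plus DMSO, high control DMSO only; replication: one well per compound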
TAAR1 antag – antagonists of human TAAR1; Q96RJ0; CHO RD-HGA16 TAAR1, Fluo-8 calcium fluorescence, antagonist; inhibition, % at 3 µM; 360,000 tested, 1.5% active; AID 624466;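 active = inhibition above a per-plate cutoff, the mean inhibition of test compounds on that plate plus 3 SD, cut at about 49% in these data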;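 also: 0% = DMSO plus EC80 beta-PEA response and 100% = DMSO alone without agonist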
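Test system – hTAAR1-expressing CHO RD-HGA16 cells, Gα16-coupled · Also added – β-PEA at EC80 concentration, post-compound challenge · Compound – 3 µM, single point · Incubation – dye loading 75 min at 37 °C, then 30 min room temperature · Measured by – Fluo-8 intracellular calcium dye fluorescence, real-time kinetic reads · Benchmarks – vehicle and agonist controls · Replicates – singlicate, one well per test compound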
GPR7 antag – human neuropeptides B/W receptor 1 antagonism. 290,000 tested, 1.1% active. GPR7-expressing cells, fluorescence antagonist assay. P48145. inhibition, % at 4.4 µM. AID 1861; in the data active = inhibition above about 16%, passing the limit was not always enough;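 also: cells stimulated with the agonist NPW; 0% = agonist with vehicle and 100% = vehicle without agonist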
Target sequence (P48145 whole entry, looked up): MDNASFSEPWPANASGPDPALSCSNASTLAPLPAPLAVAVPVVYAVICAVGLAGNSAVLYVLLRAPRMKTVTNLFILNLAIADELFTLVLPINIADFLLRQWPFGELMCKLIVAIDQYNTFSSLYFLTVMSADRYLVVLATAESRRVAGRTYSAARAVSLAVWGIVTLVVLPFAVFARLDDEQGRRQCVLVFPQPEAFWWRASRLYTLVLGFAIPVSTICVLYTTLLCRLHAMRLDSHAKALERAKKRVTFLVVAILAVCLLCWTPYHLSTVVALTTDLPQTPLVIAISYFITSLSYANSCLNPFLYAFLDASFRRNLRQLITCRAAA
* hit, by the source's call. In the library only some 4.6% were active in any assay of this set; here they are far more common.

How did O=C(Nc1cccc2ccccc12)c1ccc(Br)o1 do in these assays?
TAAR1 ag: 3.4; TAAR1 antag: 2.9; GPR7 antag: 4.5

How did O=C(Nc1cccc(S(=O)(=O)Nc2ccccc2F)c1)c1ccc2ccccc2n1 do in these assays?
OX1R antag-1: 82.2*; TAAR1 ag: 3.9; OX1R antag-2: 21.7; CHO parental Ca: -10.9; TAAR1 antag: 30.9; GPR7 antag: -8.6

How did C/C(=N\Nc1cc(C)nc(-c2ccccc2O)n1)c1ccccc1 do in these assays?
OX1R antag-1: 10.5; TAAR1 ag: 11.9; OX1R antag-2: -63.3; CHO parental Ca: -30.6; TAAR1 antag: 29.0; GPR7 antag: -0.9

What do the screens show for `CC1CCCN(S(=O)(=O)c2cc(C(=O)NCCc3ccc(S(N)(=O)=O)cc3)ccc2Cl)C1` (stereo unspecified)?
TAAR1 ag: 15.6; TAAR1 antag: 49.6*

Results for Cc1cc(NC(=O)Cc2ccccc2)c2ccccc2n1 ?
OX1R antag-1: 48.4; TAAR1 ag: 7.3; OX1R antag-2: 35.4; CHO parental Ca: 32.8*; TAAR1 antag: 4.4; GPR7 antag: -0.6

Results for Cc1nc2c(-c3ccc(F)cc3)cnn2c2c1CCC2 ?
OX1R antag-1: 54.5*; TAAR1 ag: -0.9; OX1R antag-2: 0.6; CHO parental Ca: -13.4; TAAR1 antag: -35.4; GPR7 antag: -13.2

Results for C/C(=N\NC(=O)c1ccccc1O)C1C(=O)c2ccccc2C1=O ?
OX1R antag-1: 61.4*; TAAR1 ag: 15.6; OX1R antag-2: -21.0; CHO parental Ca: -12.6; TAAR1 antag: 1.3; GPR7 antag: 6.8

What do the screens show for `O=C(Nc1ccc(Br)cc1)c1cccc(N2C(=O)C3C4CCC(C4)C3C2=O)c1` (stereo unspecified)?
OX1R antag-1: 19.2; TAAR1 ag: 22.0; OX1R antag-2: -11.2; CHO parental Ca: -8.1; TAAR1 antag: 48.8*; GPR7 antag: -13.4

Results for CC(=O)Nc1ccc(S(=O)(=O)N2c3ccccc3C(C)=CC2(C)C)cc1 ?
OX1R antag-1: 21.2; TAAR1 ag: 5.7; OX1R antag-2: -15.8; CHO parental Ca: -13.3; TAAR1 antag: -16.9; GPR7 antag: 22.3*

What do the screens show for `COc1cc(CCC(=O)Nc2cnc3ccccc3c2)cc(OC)c1OC`?
OX1R antag-1: 7.2; TAAR1 ag: 0.2; OX1R antag-2: -19.5; CHO parental Ca: -12.1; TAAR1 antag: 1.4; GPR7 antag: 7.1

How did Cc1nc2ccccc2c2c1CC(C(C)(Cl)Br)O2 (stereo unspecified) do in these assays?
OX1R antag-1: 44.5; TAAR1 ag: 5.9; OX1R antag-2: 16.0; CHO parental Ca: 50.8*; TAAR1 antag: -19.2; GPR7 antag: 18.4

Results for O=C1Nc2ccc(Cl)cc2[C@@](C#CC2CC2)(C(F)(F)F)O1 ?
OX1R antag-1: 20.4; OX1R antag-2: 13.7; CHO parental Ca: 48.1*; GPR7 antag: -23.7

Results for O=C(NCc1cccc(CNC(=O)C(=O)NCc2ccco2)c1)C(=O)NCc1ccco1 ?
OX1R antag-1: 4.8; TAAR1 ag: 2.1; OX1R antag-2: 13.9; CHO parental Ca: 32.5*; TAAR1 antag: -11.4; GPR7 antag: -0.9

Results for CCN(CC(=O)Nc1c(F)cccc1F)C(=O)c1ccccc1F ?
OX1R antag-1: 3.0; TAAR1 ag: 24.7; OX1R antag-2: -14.3; CHO parental Ca: 3.7; TAAR1 antag: -2.3; GPR7 antag: 1.2

What do the screens show for `Cc1nc(N)[nH]c(=O)c1CCCNc1ccc(CCC2(CCl)OCCO2)cc1`?
TAAR1 ag: 1.4; TAAR1 antag: -16.7

How did O=C1c2cccc3cc([N+](=O)[O-])cc(c23)C(=O)N1c1ccccc1O do in these assays?
OX1R antag-1: 43.5*; TAAR1 ag: 9.4; OX1R antag-2: -21.5; CHO parental Ca: -9.4; TAAR1 antag: -3.0; GPR7 antag: 13.8

How did COc1ccc(NC(=O)CSc2nnc(-c3cccc(O)c3)o2)cc1 do in these assays?
OX1R antag-1: 8.9; TAAR1 ag: 40.3*; OX1R antag-2: -11.2; CHO parental Ca: 15.1; TAAR1 antag: -12.1; GPR7 antag: 7.3

How did CCCn1c(=N)c(C(=O)NCc2ccc3c(c2)OCO3)cc2c(=O)n3cccc(C)c3nc21 do in these assays?
OX1R antag-1: 37.3; TAAR1 ag: 5.2; OX1R antag-2: -26.9; CHO parental Ca: -16.6; TAAR1 antag: -9.8; GPR7 antag: -2.3

How did COc1ccccc1CNc1ncnc2sccc12 do in these assays?
OX1R antag-1: 47.5*; TAAR1 ag: 1.8; OX1R antag-2: -4.4; CHO parental Ca: 40.6*; TAAR1 antag: 10.2; GPR7 antag: 2.2

What do the screens show for `CCOC(=O)C1CCN(c2c(-c3ccccc3)c3cc(Cl)ccc3[nH]c2=O)CC1`?
OX1R antag-1: 12.2; TAAR1 ag: 4.7; OX1R antag-2: -16.3; CHO parental Ca: -3.8; TAAR1 antag: -20.4; GPR7 antag: 1.4

How did O=C1OC(c2ccc(Br)cc2)=N/C1=C\N1CCCCC1 do in these assays?
OX1R antag-1: 17.4; TAAR1 ag: 1.6; OX1R antag-2: -13.4; CHO parental Ca: -5.2; TAAR1 antag: 1.2; GPR7 antag: 4.4

How did FC(F)(F)c1nc(N2CCCC2)ncc1-c1nnnn1-c1ccccc1 do in these assays?
OX1R antag-1: 25.2; TAAR1 ag: 8.4; OX1R antag-2: 23.0; CHO parental Ca: 39.6*; TAAR1 antag: 16.6; GPR7 antag: 6.8

What do the screens show for `CN(C)S(=O)(=O)Oc1ccsc1C(=O)Nc1cccc(Cl)c1`?
OX1R antag-1: 2.5; TAAR1 ag: -1.2; OX1R antag-2: -1.3; CHO parental Ca: -3.5; TAAR1 antag: 18.4; GPR7 antag: -4.0

How did O=C(COc1ncnc2ccccc12)NCc1ccc2c(c1)OCO2 do in these assays?
OX1R antag-1: 5.0; TAAR1 ag: 10.4; OX1R antag-2: -3.2; CHO parental Ca: -18.5; TAAR1 antag: 3.5; GPR7 antag: -6.5

How did CCc1ccc(NC(=O)CCC(=O)c2ccc(C)cc2)cc1 do in these assays?
OX1R antag-1: -12.4; TAAR1 ag: -3.4; OX1R antag-2: -2.4; CHO parental Ca: 31.5*; TAAR1 antag: -24.6; GPR7 antag: 20.4

How did Cc1ccc(S(=O)(=O)N2CCCC(C(=O)NCc3ccccc3F)C2)cc1 (stereo unspecified) do in these assays?
OX1R antag-1: 14.0; TAAR1 ag: -0.4; OX1R antag-2: -16.0; CHO parental Ca: -23.7; TAAR1 antag: -24.3; GPR7 antag: -16.4

How did Cc1cccc(CCNC(=O)CCS(=O)(=O)c2cc3c(cc2C)NC(=O)CO3)c1 do in these assays?
OX1R antag-1: 14.8; TAAR1 ag: 33.5; OX1R antag-2: -19.2; CHO parental Ca: -10.8; TAAR1 antag: -25.6; GPR7 antag: -3.0

Results for CCOC(=O)c1sc(C)c2c(=O)n(CC)nnc12 ?
OX1R antag-1: 63.1*; TAAR1 ag: 10.9; OX1R antag-2: 7.5; CHO parental Ca: -9.3; TAAR1 antag: 5.3; GPR7 antag: -0.9

How did O=C(Nc1ccccc1)Nc1ccc2c(c1)CCC2 do in these assays?
TAAR1 ag: 1.6; TAAR1 antag: -6.8; GPR7 antag: -1.6
